In brackets after ≈: the same amount, converted by molar mass.
Tests used:
Type in all cases: functional
Candida albicans [1] = test: Antifungal activity against Candida albicans MY2323
Method in brief: (§1)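 Wild-type C. albicans was tested alongside two heterozygote strains, each carrying a single copy of CLP1 or YSH1, to compare mechanism of action. The read-out was MIC.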

Nakaseomyces glabratus = test: Antifungal activity against Candida glabrata ATCC 90030
Method in brief: (§2)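 MIC was determined in Sabouraud dextrose medium.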

Candida parapsilosis = test: Antifungal activity against Candida parapsilosis 22019; settings: Lodderomyces parapsilosis; method in brief: as §2
Clavispora lusitaniae = test: Antifungal activity against Candida lusitaniae ATCC 34449; method in brief: as §2
Pichia kudriavzevii = test: Antifungal activity against Candida krusei ATCC 6258; method in brief: as §2
Candida tropicalis = test: Antifungal activity against Candida Candida tropicalis ATCC 750; method in brief: as §2
Candida albicans [2] = test: Antifungal activity against Candida albicans MY2323 expressing single copy of CLP1 gene; method in brief: as §1
Candida albicans [3] = test: Antifungal activity against Candida albicans MY2323 expressing single copy of YSH1 gene; method in brief: as §1

SMILES | MIC (Candida albicans [1]) | MIC (Nakaseomyces glabratus) | MIC (Candida parapsilosis) | MIC (Clavispora lusitaniae) | MIC (Pichia kudriavzevii) | MIC (Candida tropicalis) | MIC (Candida albicans [2]) | MIC (Candida albicans [3])
COC(=O)[C@]12Oc3cc4c(c(OC)c3C(=O)C1=C(O)[C@@H]1O[C@@H]1[C@@H]2O)-c1cccc2c(=O)on(c12)C4 [PARNAFUNGIN D] | 0.016 µg/mL (≈ 0.0334 µM) | 5 µg/mL (≈ 10.4 µM) | 2.5 µg/mL (≈ 5.21 µM) | 0.16 µg/mL (≈ 0.334 µM) | 0.016 µg/mL (≈ 0.0334 µM) | 0.6 µg/mL (≈ 1.25 µM) | 0.004 µg/mL (≈ 0.00834 µM) | 0.004 µg/mL (≈ 0.00834 µM)
COC(=O)[C@]12Oc3cc4c(c(OC)c3C(=O)C1=C(O)CC[C@@H]2O)-c1cccc2c(=O)on(c12)C4 [PARNAFUNGIN A] | 2 µg/mL (≈ 4.3 µM) | > 10 µg/mL | > 10 µg/mL | 0.16 µg/mL (≈ 0.344 µM) | 0.08 µg/mL (≈ 0.172 µM) | 2.5 µg/mL (≈ 5.37 µM) | 0.03 µg/mL (≈ 0.0645 µM) | 0.03 µg/mL (≈ 0.0645 µM)

Source: ChEMBL document CHEMBL1136852, “Isolation and structure elucidation of parnafungins C and D, isoxazolidinone-containing antifungal natural products” (2009)
